# PHOSPHO1 block: PHOSPHO1 (human) inhibition; hit rate 1.1% among 290,000; inhibition, % at 13.3 µM; recombinant PHOSPHO1, absorbance phosphatase assay; AID 1565; in the data active = inhibition above about 60%
# Target sequence (Q8TCT1 whole entry, looked up): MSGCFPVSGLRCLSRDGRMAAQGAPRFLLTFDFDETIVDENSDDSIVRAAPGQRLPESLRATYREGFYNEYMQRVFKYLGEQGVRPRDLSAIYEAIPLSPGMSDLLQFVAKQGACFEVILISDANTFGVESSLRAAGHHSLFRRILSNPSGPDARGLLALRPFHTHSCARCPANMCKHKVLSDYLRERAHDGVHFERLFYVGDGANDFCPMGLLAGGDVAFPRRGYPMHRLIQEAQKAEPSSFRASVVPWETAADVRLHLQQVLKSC
# ASAP1 GAP inh: blocks human ASAP1-stimulated Arf1 GTP hydrolysis | GDP FP detection | hit rate 0.19% among 360,000 | AID 624377 | inhibition, % at 16.5 µM; in the data active = inhibition above about 25%;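 note: 0% = vehicle with enzyme and substrate and 100% = no enzyme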
# Target sequence (Q9ULH1 325-724 limits assumed): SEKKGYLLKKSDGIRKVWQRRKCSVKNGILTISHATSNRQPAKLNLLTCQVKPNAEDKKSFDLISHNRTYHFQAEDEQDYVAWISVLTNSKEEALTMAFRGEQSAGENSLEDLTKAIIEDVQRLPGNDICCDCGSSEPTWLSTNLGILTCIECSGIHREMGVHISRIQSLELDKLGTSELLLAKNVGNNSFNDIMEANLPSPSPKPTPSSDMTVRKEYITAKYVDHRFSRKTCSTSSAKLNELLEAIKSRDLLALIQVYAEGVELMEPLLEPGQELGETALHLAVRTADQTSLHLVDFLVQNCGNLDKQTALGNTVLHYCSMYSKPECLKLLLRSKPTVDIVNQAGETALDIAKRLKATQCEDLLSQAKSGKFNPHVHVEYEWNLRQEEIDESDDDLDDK
# VIM-2 inhibitor: blocks Pseudomonas aeruginosa VIM-2 metallo-beta-lactamase. inhibition, % at 5.6 µM. purified VIM-2, nitrocefin hydrolysis, epi-absorbance fluorescence. hit rate 0.89% among 290,000;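 active = inhibition above the mean of all tested compounds plus 3 SD, cutoff set per screening run, cut at about 7.5% in these data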;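 note: red hydrolysis product quenches plate fluorescence so inhibitors raise well fluorescence; 0% = enzyme with DMSO and 100% = DMSO without enzyme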
# IMP-1 inh: inhibitors of Pseudomonas aeruginosa IMP-1 metallo-beta-lactamase; purified IMP-1, nitrocefin hydrolysis, epi-absorbance fluorescence; inhibition, % at 5.6 µM; AID 1556; hit rate 0.45% among 290,000;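 active = inhibition above the mean plus 3 SD of all compounds in the same screening run, cut at about 4.5% in these data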;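 note: 0% = IMP-1 with DMSO and 100% = DMSO wells lacking enzyme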
#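 Test system: recombinant IMP-1 enzyme, purified / Medium: HEPES buffer pH 7.1 with ZnSO4 and Brij 35 / Doses: single dose, 5.6 µM / Times: 25 °C, 15 min preincubation, 25 min reaction / Detection: Epi-absorbance via hydrolysed-nitrocefin quenching of white-plate fluorescence, 480/530 nm, EDTA stop / Evaluation: percent inhibition from optical density relative to buffer-blank wells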
# ARFGAP1 inhibitor: inhibitors of rat ARFGAP1; Q62848; Arfgap1-stimulated ARF1 GTP hydrolysis, GDP FP detection; inhibition, % at 16.5 µM; hit rate 0.26% among 360,000;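 active = inhibition above a per-plate limit, mean inhibition of low control wells plus 3 SD, cut at about 25% in these data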;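 note: 0% = DMSO wells with enzyme and 100% = wells lacking Arfgap1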
#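 Material: rat Arfgap1 GAP domain (His6, aa 1-136), purified enzyme. Also added: human ARF1(Δ1-17)-GTP substrate. Compound dosing: 16.5 µM single point, 1.26% DMSO. Timing: enzyme reaction 120 min at 25 °C after 20 min preincubation. Signal: GDP detection by fluorescence polarization. Read-out basis: percent inhibition of GAP-stimulated GDP formation, scaled between DMSO and no-Arfgap1 medians.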
# Calb FLC: C. albicans growth modulation with fluconazole. growth inhibition, % (no concentration beside the values). C. albicans CaCi-2 (fluconazole-resistant clinical isolate) + fluconazole, Alamar Blue growth, 48 h. AID 1979. hit rate 0.57% among 300,000;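 active = growth inhibition above about 58% in most replicates, limit read from the data, passing the limit was not always enough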;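 note: all wells also contain fluconazole at 8 µg/ml as a sub-toxic cotreatment; 0% = median of DMSO wells and 100% = median of geldanamycin control wells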
# * hit, by the source's call; nt = no result given. In the library only some 2.6% were active in any assay of this set; here they are far more common.
SMILES,PHOSPHO1 block,ASAP1 GAP inh,VIM-2 inhibitor,IMP-1 inh,ARFGAP1 inhibitor,Calb FLC
Cc1ccc(C2/C(=C(/O)c3cnn(-c4ccccc4)c3C)C(=O)C(=O)N2CCN2CCOCC2)o1 (stereo unspecified),30,-18,-2,-1,0,29
CCc1cc2c(nc1CC)CCCN2C,nt,-12,nt,nt,4,nt
COc1ccc(S(=O)(=O)N2CCCc3nc(-c4ccccc4)ccc32)cc1,nt,-2,nt,nt,2,nt
COC(=O)[C@]12C[C@H](CC(=O)NCCc3ccccc3OC)C(=O)N(CCC3=CCCCC3)C1=C[C@H](C(C)(C)C)O[C@@H]2C,nt,10,nt,nt,7,nt
CCN(CC)S(=O)(=O)c1cccc(-c2nnc(SCC(=O)c3ccc(Cl)s3)n2C)c1,64*,-1,1,3,-2,-6
CCc1nnc(NC(=O)CSc2nnc(CSc3nc(C)cc(C)n3)o2)s1,94*,4,-5,-1,0,-4
COc1ccc(/C=C2\SC(N)=NC2=O)cc1Br,20,14,0,-2,5,13
NC(=S)N/N=C\c1ccc(-c2cccc(Cl)c2Cl)o1,95*,2,-5,-2,12,-7
O=C(C[n+]1ccccc1)N/N=C/c1cccs1,-51,-8,-3,-2,-3,95*
Cc1ccc(OC(C)C(=O)Nc2ccc3c(c2)n(C)c(=O)n3C)cc1C (stereo unspecified),60*,12,-1,-3,8,0
CC(C)(C)Cc1nnc(NS(=O)(=O)c2ccc(F)cc2)s1,78*,11,-4,-5,1,4
COc1ccc(C(=O)NCC2CCN(C(=O)C(=O)c3cccs3)CC2)c(OC)c1,nt,-12,nt,nt,12,nt
Cc1cc(C(=O)Nc2ccc(S(=O)(=O)N3CCCC3)cc2)no1,62*,-19,2,-1,-2,-9
NC(c1csc(Nc2ccccn2)n1)C1CCCCC1 (stereo unspecified),nt,1,nt,nt,1,nt
O=C1c2ccccc2C(=O)C1c1ccnc2ccccc12,-1,24,0,0,-4,6
COc1ccc(N(CC(=O)Nc2ccccc2C(N)=O)S(=O)(=O)c2ccc(C)c([N+](=O)[O-])c2)cc1,54,6,-5,-2,12,95*
O=C1CCN(N=Nc2cccc(Cl)c2)N1,72*,nt,-1,-4,nt,-6
COc1ccccc1Cc1c(-c2ccc(C)cc2)nc2ccc(C)cn12,nt,-4,nt,nt,12,nt
COc1ccc(OCc2n[nH]c(=S)n2-c2ccc(C)cc2)cc1,92*,6,-5,-2,-4,0
O=C(NNc1cc(Cl)cc(Cl)c1)c1cccs1,1,12,-1,-2,-4,-33
Cc1ccc2c(CN3CCOCC3)cc(=O)oc2c1C,nt,2,0,-2,3,-4
CCOC(=O)c1ccc(N2CSC3=C(C#N)C(c4ccc(OC)cc4OC)CC(=O)N3C2)cc1 (stereo unspecified),90*,6,-5,-2,1,-1
COc1cc(/C=C2\C(=O)NN(c3ccccc3)C2=O)cc([N+](=O)[O-])c1O,6,-2,-4,-2,-14,109*
CCOC(=O)C(C)On1c(-c2cccc(Cl)c2)nc2ccc([N+](=O)[O-])cc21 (stereo unspecified),22,-12,-4,-3,7,-27
Cn1c(=O)c(NC2CCCCC2)c2c3c(cccc31)C(=O)c1ccccc1-2,30,5,7,5.9*,2,nt
SMILES,PHOSPHO1 block,ASAP1 GAP inh,VIM-2 inhibitor,IMP-1 inh,ARFGAP1 inhibitor,Calb FLC
CC(=O)Nc1ccc(NC(=O)CSc2nccn2Cc2ccccc2)cc1,31,0,1,-2,2,0
COC(=O)c1cc2c(c3c4cc(F)ccc4n(S(=O)(=O)c4cccc(C)c4)c13)C(=O)N(Cc1ccc(N(C)C)cc1)C2,nt,4,nt,nt,-1,nt
O=C(CSc1nnc(CNc2ccc(F)cc2)n1Cc1ccco1)NC1CC1,59,-13,0,-1,20,2
C[C@H]1Cn2cnc(C(=O)N3CCN(C(=O)OC(C)(C)C)CC3)c2C(=O)N1,nt,16,nt,nt,-6,nt
CCN(CC)C(=S)SSC(=S)N(CC)CC,89*,11,-2,-2,11,100*
CCOC(=O)CSc1nc2sc3c(c2c(=O)[nH]1)CC(C)(CC)OC3 (stereo unspecified),81*,-2,-1,-1,3,-2
CC(=O)c1sc(NC(C)c2ccccc2)nc1C (stereo unspecified),6,-4,2,0,-16,-4
O=C1NC[C@@H](CCCCN2C[C@H](Cc3ccc(O)cc3)N(CCc3ccc(O)cc3)C(=O)C2=O)N(Cc2ccccc2)C1=O,nt,6,nt,nt,11,nt
CCOC(=O)CN1NC2(CCC(C)CC2)NC1=S (stereo unspecified),95*,-11,-4,-5,0,-3
CCCCc1ccc(NC(=O)CSc2nnc(C)c(=O)n2N)cc1,63*,13,-2,-3,-1,-5
CC1(C)CC(=O)C2=C(C1)c1c(ccc3ccccc13)NC2c1cc([N+](=O)[O-])cc([N+](=O)[O-])c1O (stereo unspecified),41,5,2,-3,2,111*
Cc1c(N=NC2=C(O)CC(C)(C)CC2=O)c(=O)n(-c2ccccc2)n1C,-12,6,-5,-4,-3,96*
CC(C)c1ccc(OCC(=O)Nc2cccc(C(=O)Nc3ccccc3C(=O)O)c2)cc1,21,16,0,-1,1,76*
CC(C)Oc1ccc(CN2CCC2(C)C(=O)Nc2cccc(Oc3ccccc3)c2)cc1 (stereo unspecified),nt,-9,nt,nt,4,nt
COC(=O)[C@]12C[C@H](CC(=O)N3CCSCC3)C(=O)N(Cc3ccccc3)C1=C[C@H](C(C)(C)C)O[C@@H]2C,nt,6,nt,nt,-17,nt
COc1cc(/C=C/C(=O)Nc2cccnc2)cc(OC)c1OC,-46,8,2,1,10,76*
Cn1c2ccccc2c(=O)c2ccc(C#Cc3ccccn3)cc21,4,13,10*,1,15,1
CCOc1ccccc1-c1c2cc(O)c(=O)cc-2oc2cc(O)c(O)cc12,9,nt,1,6.8*,nt,nt
O=S(=O)(c1ccc(Cl)cc1)N1CCN(Cc2ccncc2)CC1,-2,-2,0,-3,-7,-1
O=C(NCc1ccncc1)[C@@H]1CCCN1C(=O)[C@H]1CCCN1C(=O)c1cccc(Cl)c1,nt,4,nt,nt,-8,nt
C=CCN1C(=O)c2[nH]nc(-c3ccccc3)c2C1c1ccc(C)cc1 (stereo unspecified),nt,6,nt,nt,-1,nt
COc1cccc(NC(=O)C2CC(=O)n3cnnc3S2)c1 (stereo unspecified),103*,-4,0,-3,-4,nt
Cc1ccc(S(=O)(=O)CC2CSc3nc(N)cc(=O)n32)cc1 (stereo unspecified),5,-7,-5,-3,14,3
COCCNc1c2c(nc3c(-c4ccccc4)c(C)nn13)CCC2,12,14,6,-3,-3,-2
CN(CCO)c1ccc([N+](=O)[O-])cc1C(=O)O,0,7,1,-2,-8,3

# From PubChem
